Source: ChEMBL document CHEMBL6083224, “A novel aurone RNA CAG binder inhibits the huntingtin RNA-protein interaction” (RSC Med Chem, 2024)
Activity calls are given as the source filed them. No cut-off for these calls is given here.

How the values were obtained:
Type in all cases: nucleic-acid assay
r(CUG) repeat expansion = assay: Binding affinity to CUG (5-GGUCGCUGCUGCACGAAAGUGCUGCUGCGACC-3) RNA (unknown origin) assessed as change in fluorescence intensity
CAG repeat expansion [1] = assay: Binding affinity to CAG (5-GCAGCAGCUUCGGCAGCAGC-3) repeat RNA (unknown origin) assessed as hypochromic red shift by spectrophotometric analysis
In short: (§1)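 The compound was titrated with RNA, and electronic absorption spectra were recorded on a two-beam UV-vis spectrophotometer. Binding constants were calculated from the spectrophotometric titration data.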

CAG repeat expansion [2] = assay: Binding affinity to HTT exon 1 (CAG)51 repeat RNA (unknown origin) assessed as reduction in human MID1 binding to HTT exon 1 (CAG)51 repeat RNA at 100 uM by Western blot analysis
In short: (§2)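 Biotinylated RNA was folded in 10 mM Tris pH 7, 100 mM KCl, 10 mM MgCl₂ (72 °C for 10 min, then cooled to room temperature). 80 pmol of RNA was loaded onto streptavidin-agarose beads in buffer D for 30 min at room temperature. HEK293T protein extract was bound overnight at 4 °C. After washes, bound proteins were eluted at 95 °C for 10 min, and MID1 was detected by anti-MID1 western blot.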

[3] = tested on: Rev responsive element (RRE) RNA; assay: Binding affinity to HIV-1 RRE-IIB (5-GGUCUGGGCGCAGCGCAAGCUGACGGUACAGGCC-3) RNA assessed as change in fluorescence intensity; conditions: Human immunodeficiency virus 1
CAG repeat expansion [4] = assay: Binding affinity to CAG (5-GCAGCAGCUUCGGCAGCAGC-3) repeat RNA (unknown origin) assessed as binding constant; in short: as §1
CAG repeat expansion [5] = assay: Binding affinity to HTT exon 1 (CAG)51 repeat RNA (unknown origin) assessed as reduction in human MID1 binding to HTT exon 1 (CAG)51 repeat RNA by Western blot analysis; conditions: dose 1-100 µM; in short: as §2
TAR RNA = assay: Binding affinity to HIV-1 TAR (5-GGCAGAUCUGAGCCUGGGAGCUCUCUGCC-3) RNA assessed as change in fluorescence intensity; conditions: Human immunodeficiency virus 1
CAG repeat expansion [6] = assay: Binding affinity to CAG (5-GCAGCAGCUUCGGCAGCAGC-3) repeat RNA (unknown origin) by spectrophotometric analysis; in short: as §1

SMILES | Activity (r(CUG) repeat expansion) | Activity (CAG repeat expansion [1]) | Activity (CAG repeat expansion [2]) | Activity [3] | K (CAG repeat expansion [4]) | Activity (CAG repeat expansion [5]) | Activity (TAR RNA) | Activity (CAG repeat expansion [6])
CN(C)CCOc1ccc(/C=C2\Oc3cc(OCCN(C)C)ccc3C2=O)cc1 | No effect | Active | Active | No effect | 1.4 10^5/M | Dose-dependent-effect | No effect | 
O=C1/C(=C/c2c3ccccc3cc3ccccc23)Oc2ccccc21 | inactive |  | inactive | Active |  |  | Active | inactive
